Measurements as given in ChEMBL document CHEMBL1134490, “Estradiol-16alpha-carboxylic acid esters as locally active estrogens” (2001).

Key:
Ishikawa = experiment: Relative stimulation of alkaline phosphatase (AlkP) activity in Ishikawa cells; format: functional, Homo sapiens
Method in brief: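 Ishikawa cells in phenol red-free medium with charcoal-stripped bovine serum, exposed for 3 days to steroid over at least 6 orders of magnitude of concentration. Cells were freeze-thawed, then given 5 mM p-nitrophenyl phosphate at pH 9.8, read kinetically at 405 nm. RSA = (1/EC50 analogue)/(1/EC50 E2) × 100. At least three experiments in duplicate.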

[1] = test system: esterase (Rattus norvegicus); experiment: Relative hydrolytic activity against esterase in rat hepatic microsomes; settings: Liver

| RHA [1] | Compound | RSA (Ishikawa) |
| --- | --- | --- |
| – | C[C@]12CC[C@@H]3c4ccc(O)cc4CC[C@H]3[C@@H]1C[C@@H](CC(=O)O)[C@@H]2O | 0 |
| 700 | CCOC(=O)C[C@@H]1C[C@H]2[C@@H]3CCc4cc(O)ccc4[C@H]3CC[C@]2(C)[C@H]1O | 0.3 |
| 340 | COC(=O)C[C@@H]1C[C@H]2[C@@H]3CCc4cc(O)ccc4[C@H]3CC[C@]2(C)[C@H]1O | 0.5 |
| 910 | COC(=O)CC[C@@H]1C[C@H]2[C@@H]3CCc4cc(O)ccc4[C@H]3CC[C@]2(C)[C@H]1O | 0 |
| – | CC(C)OC(=O)[C@@H]1C[C@H]2[C@@H]3CCc4cc(O)ccc4[C@H]3CC[C@]2(C)[C@H]1O | 0.1 |
| – | C[C@]12CC[C@@H]3c4ccc(O)cc4CC[C@H]3[C@@H]1CCC2=O [ESTRONE] | 7 |
| – | C[C@]12CC[C@@H]3c4ccc(O)cc4CC[C@H]3[C@@H]1C[C@@H](CCC(=O)O)[C@@H]2O | 0 |
